An excerpt weighted towards active compounds, which were near 3.3% of everything screened.
LEDGF integ inh – blocks HIV-1 LEDGF/p75-dependent DNA integration | inhibition, % at 3.7 µM | hit rate 0.64% among 370,000 | TR-FRET IN-LEDGF/p75 DNA integration, Eu/Cy5 | AID 743269;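 active = inhibition above the screen-wide mean plus 3 SD, cut at about 13% in these data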;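 note: signal is the Cy5 over europium emission ratio at 671 and 618 nm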
PRMT1 FP inh – inhibitors of human PRMT1; inhibition, % at 2.79 µM; hit rate 1.3% among 370,000; Q99873; recombinant PRMT1, activity-based probe fluorescence polarization;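 active = inhibition above about 21% made by adding two undisclosed values, limit read from the data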
SIAE primary – blocks human sialic acid acetylesterase. SIAE FP-Rh probe binding, fluorescence polarization. inhibition, % at 9.66 µM. AID 1053197. hit rate 0.69% among 370,000. Q9HAT2;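 active = inhibition above a cutoff: mean of compounds within the control limits plus 3 SD of those, cut at about 17% in these data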
Target sequence (Q9HAT2 whole entry, looked up): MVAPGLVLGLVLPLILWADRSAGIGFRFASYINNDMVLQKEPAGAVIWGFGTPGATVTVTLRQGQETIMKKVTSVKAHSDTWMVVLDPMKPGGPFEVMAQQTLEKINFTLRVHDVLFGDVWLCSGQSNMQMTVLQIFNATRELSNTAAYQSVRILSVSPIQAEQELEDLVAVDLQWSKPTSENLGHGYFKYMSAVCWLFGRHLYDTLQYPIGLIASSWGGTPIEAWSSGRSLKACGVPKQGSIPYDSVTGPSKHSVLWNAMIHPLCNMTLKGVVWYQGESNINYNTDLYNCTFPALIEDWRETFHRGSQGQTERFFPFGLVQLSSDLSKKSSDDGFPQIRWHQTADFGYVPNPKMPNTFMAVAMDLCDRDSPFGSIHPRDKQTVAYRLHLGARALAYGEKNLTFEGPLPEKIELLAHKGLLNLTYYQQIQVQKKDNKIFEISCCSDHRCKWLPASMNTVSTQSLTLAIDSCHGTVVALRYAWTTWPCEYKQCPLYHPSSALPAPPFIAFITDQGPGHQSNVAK
TDP2 inh – TDP2 (human) inhibition, absorbance primary screen | O95551 | recombinant TDP2, T5PNP hydrolysis, p-nitrophenol absorbance 415 nm | inhibition, % at 12.8 µM | hit rate 0.34% among 370,000 | AID 720702;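 active = inhibition above the mean of all tested compounds plus 3 SD, set per campaign, cut at about 25% in these data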
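System – recombinant human TDP2 · Quantity – TDP2 enzyme at 120 nM final · Doses – single concentration, 12.8 µM nominal, with 1% DMSO · Incubation – 2 h at 37 °C · Measured by – epi absorbance of p-nitrophenol freed from T5PNP by hydrolysis · Read-out – % inhibition relative to enzyme-containing and enzyme-free wells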
UHRF1 MBD2 ctr – UHRF1 methyl-DNA binding inhibition; Q96T88; UHRF1 binding to methylated oligo, TR-FRET; inhibition, % at 4.4 µM; hit rate 0.75% among 370,000; AID 687016; in the data active = inhibition above about 21%;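 note: UHRF1 SRA domain binding a hemimethylated CpG hairpin DNA probe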
MBD2 inh – inhibitors of human MBD2 binding to methylated oligonucleotide; TR-FRET; inhibition, % at 4.4 µM; hit rate 0.31% among 370,000; AID 686964; in the data active = inhibition above about 13%
PRMT1 inh conf – confirmation of human PRMT1 inhibitors; shares compounds with PRMT1 FP inh; recombinant His-PRMT1, activity-based probe fluorescence polarization; inhibition, % at 2.79 µM; hit rate 42% among 3,300;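 active = mean inhibition across replicates above the hit cutoff derived for the earlier primary screen, cut at about 22% in these data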
Numbers stand for hits; n = inactive; x = not tested or not shown.

SMILES	LEDGF integ inh	PRMT1 FP inh	SIAE primary	TDP2 inh	UHRF1 MBD2 ctr	MBD2 inh	PRMT1 inh conf
CCCC(=O)NC(c1ccc(C(C)C)cc1)c1ccc2cccnc2c1O (stereo not drawn)	n	n	n	n	n	n	x
COC(=O)Nc1ccc(SCC(=O)c2ccc(Cl)cc2)cc1	n	69	n	n	n	n	55
O=C(OCC#CCSc1nnc(-c2cccc3ccccc23)o1)C1CC1	n	n	n	n	n	n	x
COC(=O)C1CN(Cc2ccccc2)CCS(=O)(=O)N1Cc1cn(Cc2ccc(Cl)cc2)nn1 (stereo not drawn)	n	n	n	n	n	n	x
CCN1C[C@@H]2[C@@H]3C(=O)N(Cc4ccccc4)C(=O)[C@@H]3[C@](CC)(C(=O)OC)N2C1=NCc1ccccc1	n	31.7	n	n	n	n	n
CCN(C(=O)C1CCCN1S(=O)(=O)c1cccnc1)c1ccccc1 (stereo not drawn)	n	n	n	n	n	n	x
Cc1ccnc(NC(c2ccsc2)c2ccc3ccc(C)nc3c2O)c1 (stereo not drawn)	n	44	n	n	n	n	50
COC(=O)C1=C(C)N(Cc2ccc(C(F)(F)F)cc2)C(=NCc2ccc(OC)cc2)NC1c1ccccc1 (stereo not drawn)	n	n	n	n	n	n	x
CCCC(=O)NC(c1ccco1)c1cc([N+](=O)[O-])c2cccnc2c1O (stereo not drawn)	n	n	n	n	n	n	x
O=C(Nc1ccccc1)C(Cl)C(=O)c1ccccc1 (stereo not drawn)	n	62	n	n	n	n	79
CN=Cc1sc2ccccc2c1O	n	52.2	n	n	n	n	27.1
COc1ccc2c(c1)CNC2CS(=O)(=O)NCc1ccccc1 (stereo not drawn)	n	n	n	n	n	n	x
O=C1[C@@H](CCc2ccccc2)[C@@H]2c3cc4ccccc4cc3C=NN2[C@@H]2c3cc4ccccc4cc3C=NN12	n	n	n	n	n	n	x
CC[C@@]1(c2ccc(C)cc2)C(=O)N(C(=O)OC)N1C(=O)OC	n	n	n	n	n	n	x
Oc1c(C=Nc2cccnc2)sc2ccccc12	n	65.1	n	n	n	n	45.1
O=S(=O)([O-])CCC[n+]1c(SCCCS(=O)(=O)O)sc2ccc(Cl)cc21	n	70.9	n	n	n	n	74.9
COC(=O)c1ccc2nc(-c3ccco3)c(Cc3ccccc3OC)n2c1	n	44	n	n	26	16	28
COC(=O)[C@]12C[C@H](CC(=O)NCc3cccs3)C(=O)N(Cc3cccc4ccccc34)C1=C[C@H](COCc1ccccc1)O[C@@H]2C	n	n	n	n	n	n	x
COC(=O)[C@@]1(C)[C@H]2C(=O)N(Cc3ccccc3)C(=O)[C@H]2[C@H]2CN=C(SCC(=O)c3ccccc3)N21	n	79.9	n	n	n	n	58.3
O=C(Nn1c(O)c(C=C2N=c3ccccc3=N2)sc1=S)c1ccccc1	n	49.3	n	n	n	n	n
COC(=O)[C@]12C[C@H](CC(=O)NCc3cccc4ccccc34)C(=O)N(Cc3ccc(Cl)cc3Cl)C1=C[C@H](COCc1ccccc1)O[C@@H]2C	n	68.4	n	n	n	n	n
CC(=O)Nc1ccc(S[C@@H](CCN2CC[C@H](O)CCC2=O)c2ccccc2)cc1	n	36	n	n	n	n	28
COc1cc(OC)cc(C(=O)NCC(=O)N2CCN(c3ccc(O)cc3)CC2)c1	n	25	n	n	n	n	n
O=C(CCCC(=O)Nc1cccc(Br)c1)N/N=C/c1cc([N+](=O)[O-])ccc1O	n	n	n	n	n	n	x
O=C(CCSc1ccccc1)Nc1nnc(-c2cccs2)o1	n	n	n	n	n	n	x
SMILES	LEDGF integ inh	PRMT1 FP inh	SIAE primary	TDP2 inh	UHRF1 MBD2 ctr	MBD2 inh	PRMT1 inh conf
C[C@H](CO)N1C[C@H](C)[C@H](CN(C)C(=O)c2ccccn2)Oc2cc(C#Cc3ccc(F)cc3)ccc2S1(=O)=O	n	n	n	n	n	n	x
CCCN1C(=O)S/C(=C\c2ccc(N3CCOCC3)o2)C1=O	n	26	n	n	n	n	n
O=C(NC1CCCCN(Cc2ccc(Cl)cc2)C1=O)c1cccc2nsnc12 (stereo not drawn)	n	n	n	n	n	n	x
O=C(Nc1cccc(C(F)(F)F)c1)/C(=C\c1ccco1)NC(=O)c1cccs1	n	n	n	n	n	n	x
Cc1ccc(N)cc1O	n	39.1	n	n	n	n	n
O=C(Nc1ccc(Cl)c(Cl)c1)C1CCN(c2ncccn2)CC1	n	n	n	n	n	n	x
CC(=O)c1c(O)cc(C)n(-c2ccc(F)cc2)c1=O	n	n	n	n	n	n	x
CC1CCN(S(=O)(=O)c2ccc3c(c2)N(C)C(=O)CC(=O)N3C)CC1	n	47.2	n	n	n	n	44.2
Oc1ccc(C(=S)N2CCN(Cc3ccccc3)CC2)cc1	n	38	n	n	n	n	54
CCOC(=O)[C@]12CCCCC/C=C\1N(CCc1ccc(Cl)cc1)C(=O)[C@H]2CC(=O)NCc1ccccc1	n	n	n	n	n	n	x
O=C(O)CN1C(=O)/C(=C/c2ccc(N3CCCCC3)o2)SC1=S	n	38	n	n	n	n	37
Cc1cccc(-n2c(C)c(-c3ccccc3)[nH]c2=S)c1	n	34.2	n	n	n	n	n
Cc1cc2ccccc2n1CCNC(=O)c1ccc(Br)o1	n	27.2	n	n	n	n	n
Cc1c(C(=O)NCc2ccc3c(c2)OCO3)sc2nc(-c3ccc(F)cc3)cn12	n	29	n	n	n	n	n
CNC(=S)N/N=C/c1c(Cl)cccc1Cl	n	n	n	n	n	n	x
O=C(NC1CCC(O)CC1)c1ccc(-c2ccc([N+](=O)[O-])cc2)o1 (stereo not drawn)	n	35.5	n	n	n	n	n
CCOC(=O)CC[C@@H]1CC[C@]2(CCCN(C(=O)c3ccno3)C2)O1	n	n	n	n	n	n	x
Nc1ccc2c3c(cccc13)C(=O)N(c1ccccc1)C2=O	n	174.0	n	n	n	n	164.5
N/C(=N\O)c1cn(Cc2ccccc2Cl)c2ccccc12	n	n	n	n	n	n	x
O=C(/C=C/c1ccco1)NC(=S)Nc1ccc(Cl)cn1	n	29	n	n	n	n	n
O=C(OCCCN1CCC2(CCC(c3ccccc3)CC2)C1=O)c1ccccc1 (stereo not drawn)	n	n	n	n	n	n	x
CC(COc1cccc(OC(F)(F)F)c1)CN1CCC(C(O)(c2ccccc2)c2ccccc2)CC1 (stereo not drawn)	n	n	n	n	n	n	x
C=CCNC(=O)c1cccc2c1C(=O)c1ccc(N3CCCC3)cc1S2(=O)=O	n	n	n	n	n	n	x
CCOc1cccc(C2C(C(=O)c3ccc(C)o3)=C(O)C(=O)N2c2nccs2)c1 (stereo not drawn)	n	65	n	n	n	n	38

High-throughput results as filed in PubChem BioAssay.
